# Laboratory results: ChEMBL document CHEMBL1135526, “Discovery of 2-phenylamino-imidazo[4,5-h]isoquinolin-9-ones: a new class of inhibitors of lck kinase” (J Med Chem, 2002)
# The source made the active and inactive calls. No cut-off for these calls is given here.
# Columns and labels:
# [1] = system: Jurkat; experiment: Inhibition of calcium release in Jurkat cells; format: functional, cell-based; settings: Homo sapiens
# Outline: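 Jurkat cells were washed, loaded with Fluo-3 (2 μM final), then held in HBSS with Ca/Mg, HEPES, probenecid and 1% FBS at pH 7.4, giving 3 × 10⁵ cells/mL final. Compound was added for 15 min at room temperature. Anti-CD3 (clone X35, 0.25 μg/mL final) was then added and fluorescence followed for 13 min. EC50 is the mean of ≥2 experiments in duplicate ± SD.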
# [2] = biological target: Tyrosine-protein kinase Lck (Homo sapiens, UniProt P06239); experiment: Inhibitory activity against recombinant human p56 Lck tyrosine kinase
# [3] = Inhibition of Extracellular signal-regulated kinase (Erk) - No inhibition at 100 ug/mL
# [4] = biological target: MAP kinase p38 (Homo sapiens) (UniProt O15264+Q15759+Q16539+P53778); experiment: Inhibition of Mitogen-activated protein kinase p38 - No inhibition at 10 ug/mL; format: protein assay
# [5] = biological target: cAMP-dependent protein kinase (PKA) (Homo sapiens) (UniProt P22694+P17612+P22612); experiment: Inhibition of Protein kinase A (PKA) - No inhibition at 500 uM; format: protein assay
# [6] = biological target: Epidermal growth factor receptor (Homo sapiens, UniProt P00533); experiment: Inhibition of Epidermal growth factor receptor
# [7] = biological target: Tyrosine-protein kinase SYK (Homo sapiens, UniProt P43405); experiment: Inhibition of Syk tyrosine kinase
# Outline: (§1)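 Enzyme amount for each kinase chosen to give a linear response over the whole reaction period. Inhibition was read as IC50 or as the highest concentration tested.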
# [8] = biological target: Proto-oncogene tyrosine-protein kinase Src (Homo sapiens, UniProt P12931); experiment: Inhibition of c-SRC with 1 uM ATP; outline: as §1
# [9] = biological target: T1, Tyrosine-protein kinase ZAP-70 (Homo sapiens, UniProt P43403); experiment: Inhibition of Zeta-chain (TCR) associated protein kinase 70 kDa (ZAP70) with 1 uM ATP
# T1 sequence (P43403 whole entry): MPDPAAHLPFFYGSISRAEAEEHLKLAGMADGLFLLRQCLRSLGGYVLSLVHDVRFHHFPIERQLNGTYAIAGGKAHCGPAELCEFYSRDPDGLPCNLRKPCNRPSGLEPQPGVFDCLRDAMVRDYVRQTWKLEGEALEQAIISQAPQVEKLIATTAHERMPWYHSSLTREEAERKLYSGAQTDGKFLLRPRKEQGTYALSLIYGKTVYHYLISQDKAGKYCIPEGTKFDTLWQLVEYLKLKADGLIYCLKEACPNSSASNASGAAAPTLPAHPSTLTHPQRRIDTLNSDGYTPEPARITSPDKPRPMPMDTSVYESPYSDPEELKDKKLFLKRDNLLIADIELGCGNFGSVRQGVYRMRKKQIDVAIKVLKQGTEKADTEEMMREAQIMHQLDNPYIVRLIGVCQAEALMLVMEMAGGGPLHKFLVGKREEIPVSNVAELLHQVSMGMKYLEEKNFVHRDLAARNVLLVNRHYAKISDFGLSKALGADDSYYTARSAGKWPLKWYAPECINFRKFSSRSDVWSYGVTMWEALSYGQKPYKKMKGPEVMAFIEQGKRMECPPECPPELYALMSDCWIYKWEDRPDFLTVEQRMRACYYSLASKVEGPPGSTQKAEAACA
# Outline: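 Radiometric kinase assay with enzyme amount set to give a linear response over the reaction period. ATP at 1 μM final with γ³³P-ATP at 20 Ci/mmol. Compounds from 5 mg/mL DMSO stock, final 200 to 1 μg/mL for IC50. Reactions started with enzyme, run 60 min at 30 °C, stopped with TCA/pyrophosphate, filter-harvested, and counted by scintillation.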
# Sequence of Tyrosine-protein kinase Lck (P06239 whole entry): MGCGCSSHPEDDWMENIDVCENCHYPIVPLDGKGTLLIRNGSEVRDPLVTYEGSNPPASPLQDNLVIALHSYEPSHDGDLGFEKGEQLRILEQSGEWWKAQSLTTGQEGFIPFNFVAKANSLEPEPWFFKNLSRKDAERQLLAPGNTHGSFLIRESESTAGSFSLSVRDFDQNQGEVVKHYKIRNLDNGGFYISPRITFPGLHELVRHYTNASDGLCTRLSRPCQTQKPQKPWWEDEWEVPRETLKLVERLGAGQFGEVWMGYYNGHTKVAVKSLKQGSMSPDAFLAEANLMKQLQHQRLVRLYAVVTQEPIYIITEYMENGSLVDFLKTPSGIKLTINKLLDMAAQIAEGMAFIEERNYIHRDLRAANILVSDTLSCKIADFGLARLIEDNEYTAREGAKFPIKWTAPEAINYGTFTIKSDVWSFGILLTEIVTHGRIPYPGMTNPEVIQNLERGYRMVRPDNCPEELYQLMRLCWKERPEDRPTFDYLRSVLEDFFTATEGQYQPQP
# Sequence of Proto-oncogene tyrosine-protein kinase Src (P12931 2-536 limits assumed): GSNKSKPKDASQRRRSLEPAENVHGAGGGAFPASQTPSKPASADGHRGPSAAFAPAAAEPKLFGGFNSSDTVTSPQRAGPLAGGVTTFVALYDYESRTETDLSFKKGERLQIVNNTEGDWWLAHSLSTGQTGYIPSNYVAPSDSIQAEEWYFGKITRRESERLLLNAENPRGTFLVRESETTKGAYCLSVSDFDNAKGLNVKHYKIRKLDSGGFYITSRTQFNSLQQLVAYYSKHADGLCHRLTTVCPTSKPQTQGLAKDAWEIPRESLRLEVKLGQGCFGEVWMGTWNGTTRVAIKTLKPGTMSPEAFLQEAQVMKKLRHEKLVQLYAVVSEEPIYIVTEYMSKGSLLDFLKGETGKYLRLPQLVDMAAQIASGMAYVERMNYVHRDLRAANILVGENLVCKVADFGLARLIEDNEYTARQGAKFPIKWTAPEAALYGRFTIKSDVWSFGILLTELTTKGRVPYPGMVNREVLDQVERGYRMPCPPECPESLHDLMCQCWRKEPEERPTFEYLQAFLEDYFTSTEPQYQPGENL
# Sequence of Epidermal growth factor receptor (P00533 whole entry): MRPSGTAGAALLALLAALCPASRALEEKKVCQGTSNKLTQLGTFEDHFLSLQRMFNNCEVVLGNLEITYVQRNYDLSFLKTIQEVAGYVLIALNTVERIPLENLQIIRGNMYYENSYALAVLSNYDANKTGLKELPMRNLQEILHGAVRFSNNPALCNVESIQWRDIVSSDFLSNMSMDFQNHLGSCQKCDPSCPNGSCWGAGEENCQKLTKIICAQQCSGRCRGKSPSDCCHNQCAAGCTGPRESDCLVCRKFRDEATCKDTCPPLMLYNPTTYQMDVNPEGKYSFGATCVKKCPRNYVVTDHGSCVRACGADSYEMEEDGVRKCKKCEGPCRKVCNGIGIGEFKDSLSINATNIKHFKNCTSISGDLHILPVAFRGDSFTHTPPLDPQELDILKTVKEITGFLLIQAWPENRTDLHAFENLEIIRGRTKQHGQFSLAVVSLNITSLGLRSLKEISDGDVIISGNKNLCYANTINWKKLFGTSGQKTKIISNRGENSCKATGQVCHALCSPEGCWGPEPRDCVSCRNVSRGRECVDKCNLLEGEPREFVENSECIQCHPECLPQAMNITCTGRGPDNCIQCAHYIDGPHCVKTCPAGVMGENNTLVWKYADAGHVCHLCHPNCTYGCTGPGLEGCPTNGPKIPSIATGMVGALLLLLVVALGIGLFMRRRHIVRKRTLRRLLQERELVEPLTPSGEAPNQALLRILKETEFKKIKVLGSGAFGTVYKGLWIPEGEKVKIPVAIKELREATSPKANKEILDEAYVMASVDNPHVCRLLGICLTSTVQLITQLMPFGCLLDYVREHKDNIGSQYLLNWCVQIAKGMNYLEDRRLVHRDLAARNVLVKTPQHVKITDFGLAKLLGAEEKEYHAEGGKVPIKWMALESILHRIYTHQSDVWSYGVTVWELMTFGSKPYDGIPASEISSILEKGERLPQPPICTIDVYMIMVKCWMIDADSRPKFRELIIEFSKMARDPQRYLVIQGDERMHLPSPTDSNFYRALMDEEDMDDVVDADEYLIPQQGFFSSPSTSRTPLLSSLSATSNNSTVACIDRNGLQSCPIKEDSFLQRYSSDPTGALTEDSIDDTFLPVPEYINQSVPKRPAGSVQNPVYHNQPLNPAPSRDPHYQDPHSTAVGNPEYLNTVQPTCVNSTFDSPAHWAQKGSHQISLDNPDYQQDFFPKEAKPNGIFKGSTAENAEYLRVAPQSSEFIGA
SMILES,EC50 [1] [nM],IC50 [2] [nM],further results
Cc1nc(O)c2c(ccc3[nH]c(Nc4c(Cl)cc(Cl)cc4Cl)nc32)c1C,420,18,–
O=C1NCCc2ccc3[nH]c(Nc4c(Cl)cccc4Cl)nc3c21,1800,380,–
CN(c1nc2c3c(ccc2[nH]1)C(C)(C)C(=O)NC3=O)c1c(Cl)cccc1Cl,–,2500,–
CC1(C)C(=O)NC(=O)c2c1ccc1[nH]c(Nc3c(F)cccc3F)nc21,–,11000,–
CC1(C)C(=O)NC(=O)c2c1ccc1[nH]c(Nc3c(Cl)c(Cl)cc(Cl)c3Cl)nc21,–,> 40000,–
Cc1nc(O)c2c(ccc3[nH]c(Nc4c(Cl)cccc4Cl)nc32)c1C,190,–,NI [3]: inactive; NI [4]: inactive; NI [5]: inactive
CC1(C)C(=O)NC(=O)c2c1ccc1[nH]c(Nc3c(Cl)cc(Cl)cc3Cl)nc21,4300,730,–
Cc1nc(O)c2c(ccc3[nH]c(Nc4c(Br)cc(Br)cc4Br)nc32)c1C,610,25,–
CC1(C)C(=O)NC(=O)c2c1ccc1nc(Nc3c(Br)cc(Br)cc3Br)[nH]c21,7300,600,–
Cc1[nH]c(=O)c2c(ccc3[nH]c(Nc4ccccc4Cl)nc32)c1C,–,150,–
CC1(C)C(=O)NC(=O)c2c1ccc1[nH]c(Cc3c(Cl)cccc3Cl)nc21,–,9600,–
CC1(C)CNCc2c1ccc1[nH]c(Nc3c(Cl)cccc3Cl)nc21,–,> 40000,–
Cc1cccc(Cl)c1Nc1nc2c(ccc3c(C)c(C)nc(O)c32)[nH]1,340,27,–

# Now from value to compound, other results behind:
EC50 [1] [nM],IC50 [2] [nM],SMILES,further results
9700,460,CC1(C)C(=O)NC(=O)c2c1ccc1nc(Nc3c(Cl)cccc3Cl)[nH]c21,–
2900,770,Cc1cccc(Cl)c1Nc1nc2c3c(ccc2[nH]1)C(C)(C)C(=O)NC3=O,–
–,5100,CC(C)CC1(C)C(=O)NC(=O)c2c1ccc1nc(Nc3c(Cl)cccc3Cl)[nH]c21 (stereo not drawn),–
–,> 40000,CC1(C)C(=O)NC(=O)c2c1ccc1nc(Nc3ccc(Cl)cc3)[nH]c21,–
–,9600,CN1C(=O)c2c(ccc3nc(Nc4c(Cl)cccc4Cl)[nH]c23)C(C)(C)C1=O,–
–,> 40000,CCc1cccc(CC)c1Nc1nc2ccc3c(c2[nH]1)C(=O)NC(=O)C3(C)C,–
–,> 40000,CC1(C)C(=O)NC(=O)c2c1ccc1nc(Nc3ccccc3Cl)[nH]c21,–
–,5900,CCC1(CC)C(=O)NC(=O)c2c1ccc1[nH]c(Nc3c(Cl)cccc3Cl)nc21,–
–,> 40000,CC1(C)C(=O)NC(=O)c2c1ccc1nc(Nc3ccc(Cl)cc3Cl)[nH]c21,–
–,2500,Cn1c(Nc2c(Cl)cccc2Cl)nc2c3c(ccc21)C(C)(C)C(=O)NC3=O,–
4600,460,Cc1cccc(C)c1Nc1nc2ccc3c(c2[nH]1)C(=O)NC(=O)C3(C)C,–
–,26,Cc1[nH]c(=O)c2c(ccc3nc(Nc4c(Cl)cccc4Cl)[nH]c32)c1C,IC50 [6]: 100000 nM; IC50 [7]: > 100000 nM; IC50 [8]: 12 nM; IC50 [9]: 80000 nM
5200,1100,CC1(C)CNC(=O)c2c1ccc1nc(Nc3c(Cl)cccc3Cl)[nH]c21,–
